For nine molecules, Ratio IC50 and IC50 results are on record in ChEMBL document CHEMBL4184341, “Structure-Based Design of Inhibitors with Improved Selectivity for Steroidogenic Cytochrome P450 17A1 over Cytochrome P450 21A2” (J Med Chem, 2018).

The species entered for one assay is Homo sapiens. The assay can be described thus: Selectivity ratio of IC50 for C-terminal His-tagged recombinant human CYP21A2deltaH mutant to IC50 for C-terminal His-tagged recombinant human CYP17A1delta19H mutant.
Assay [1] deals with T1, Steroid 17-alpha-hydroxylase/17,20 lyase (Homo sapiens, UniProt P05093). The assay can be described thus: Inhibition of C-terminal His-tagged recombinant human CYP17A1delta19H mutant expressed in Escherichia coli DH5alpha assessed as decrease in progesterone hydroxylation preincubated for 3 mins followed by NADPH addition measured after 10 mins in presence of cytochrome p450 reductase by LC-MS/MS method. In short, it runs like this: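 Purified human CYP17A1 (20 pmol) was preincubated with full-length human CPR (80 pmol) for 20 min at rt. […] After 3 min at 37 °C, 1 mM NADPH was added and the reaction ran 10 min before a TCA stop. The 17α-hydroxy product was read by LC-MS/MS.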

The next assay has as its target Steroid 21-hydroxylase (Homo sapiens, UniProt P08686). The assay can be described thus: Inhibition of C-terminal His-tagged recombinant human CYP21A2deltaH mutant expressed in Escherichia coli DH5alpha assessed as decrease in progesterone hydroxylation preincubated for 3 mins followed by NADPH addition measured after 8 mins in presence of cytochrome p450 reductase by LC-MS/MS method.

For assay [2], the target named is T1, Steroid 17-alpha-hydroxylase/17,20 lyase. The assay is described as follows: Inhibition of C-terminal His-tagged recombinant human CYP17A1delta19H mutant expressed in Escherichia coli JM109 cells assessed as decrease in progesterone hydroxylation in presence of cytochrome P450 reductase […].

A word on the IC50: it is the point on the concentration scale where inhibition reaches its midpoint.

T1 sequence (P05093 whole entry, looked up): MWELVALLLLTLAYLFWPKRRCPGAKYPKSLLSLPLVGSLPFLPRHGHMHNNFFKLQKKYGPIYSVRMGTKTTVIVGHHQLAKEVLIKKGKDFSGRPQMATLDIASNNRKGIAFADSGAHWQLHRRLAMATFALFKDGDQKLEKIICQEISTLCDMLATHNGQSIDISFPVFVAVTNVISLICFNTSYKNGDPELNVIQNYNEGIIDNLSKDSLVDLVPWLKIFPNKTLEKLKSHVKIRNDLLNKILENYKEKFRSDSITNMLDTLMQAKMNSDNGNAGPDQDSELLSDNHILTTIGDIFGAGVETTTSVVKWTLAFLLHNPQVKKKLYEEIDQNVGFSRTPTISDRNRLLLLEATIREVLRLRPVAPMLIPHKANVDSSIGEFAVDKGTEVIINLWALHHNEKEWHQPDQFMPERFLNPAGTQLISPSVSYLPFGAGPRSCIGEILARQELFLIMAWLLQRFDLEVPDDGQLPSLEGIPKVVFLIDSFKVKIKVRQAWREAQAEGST
Sequence of Steroid 21-hydroxylase (P08686 whole entry, looked up, stated change not applied): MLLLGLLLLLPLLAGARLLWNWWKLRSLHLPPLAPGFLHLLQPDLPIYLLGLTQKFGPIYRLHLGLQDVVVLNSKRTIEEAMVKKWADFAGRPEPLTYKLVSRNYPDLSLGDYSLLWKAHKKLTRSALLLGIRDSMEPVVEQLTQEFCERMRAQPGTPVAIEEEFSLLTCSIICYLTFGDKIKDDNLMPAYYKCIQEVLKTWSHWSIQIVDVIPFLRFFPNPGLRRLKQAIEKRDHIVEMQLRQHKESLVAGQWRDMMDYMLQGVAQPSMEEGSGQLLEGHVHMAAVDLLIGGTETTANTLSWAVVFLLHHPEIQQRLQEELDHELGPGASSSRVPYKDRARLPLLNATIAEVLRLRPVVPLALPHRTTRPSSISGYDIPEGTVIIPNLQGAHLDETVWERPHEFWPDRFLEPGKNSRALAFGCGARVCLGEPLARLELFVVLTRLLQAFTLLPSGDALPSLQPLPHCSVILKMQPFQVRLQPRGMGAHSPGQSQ

In the case of `C[C@]12CC[C@H](O)C[C@@H]1C(=O)C[C@@H]1[C@@H]2CC[C@]2(C)C(c3cccnc3)=CC[C@@H]12`, the Ratio IC50 in the assay filed under Homo sapiens is 35. Moreover, the concentration for half-maximal inhibition (IC50) in assay [1] was determined as 0.0124 µM; at Steroid 21-hydroxylase, 0.44 µM.

Consider `C[C@]12CC[C@H](O)CC1=CC[C@@H]1[C@@H]2CC[C@]2(C)C(c3cccnc3)=CC[C@@H]12` [ABIRATERONE], for which the figures for the IC50 in assay [2] and in assay [1] were 0.0094 to 0.092 µM and 0.00494 µM, respectively.

Consider `C[C@]12CC[C@H](O)CC1=C(C(N)=O)C[C@@H]1[C@@H]2CC[C@]2(C)C(c3cccnc3)=CC[C@@H]12`, for which, in the assay listed under Homo sapiens, the Ratio IC50 turned out to be 29. The IC50 in assay [1] was 0.0228 µM; on Steroid 21-hydroxylase, 0.673 µM.

With `C[C@]12CC[C@H](O)CC1=CC[C@@H]1[C@@H]2CC[C@]2(C)C(n3cnc4ccccc43)=CC[C@@H]12` [GALETERONE], the IC50 in assay [1] was determined as 0.0281 µM.

Turning to `C[C@]12CC[C@H](O)CC1=C(C#N)C[C@@H]1[C@@H]2CC[C@]2(C)C(c3cccnc3)=CC[C@@H]12`, in assay [1], the IC50 was found to be 0.0155 µM.

For the molecule `C[C@]12CC[C@H](O)C[C@@H]1[C@@H](O)C[C@@H]1[C@@H]2CC[C@]2(C)C(c3cccnc3)=CC[C@@H]12`, the Ratio IC50 in the assay listed under Homo sapiens amounted to 33. Further, the IC50 stood at 0.0072 µM in assay [1] and 0.234 µM on Steroid 21-hydroxylase.

In the case of `C[C@]12CC[C@H](O)CC1=CC[C@@H]1[C@@H]2CC[C@]2(C)C(c3ccccc3)=CC[C@@H]12`, the figures for the half-maximal inhibitory concentration (IC50) (in assay [1]; at Steroid 21-hydroxylase) were above 20 µM and at least 0.7 µM, respectively.

As for `C[C@]12CC[C@H](O)C[C@@H]1NC(=O)C[C@@H]1[C@@H]2CC[C@]2(C)C(c3cccnc3)=CC[C@@H]12`, the Ratio IC50 in the assay listed under Homo sapiens stood at 16. Further, the figures for the half-inhibitory concentration (IC50) (in assay [1]; on Steroid 21-hydroxylase) were 0.23 µM and 3.6 µM, respectively.

Regarding `C[C@]12CCC(=O)C=C1CC[C@@H]1[C@@H]2CC[C@]2(C)C(c3cccnc3)=CC[C@@H]12`, the IC50 is 0.00613 µM in assay [1] and 0.0007 µM at Steroid 21-hydroxylase.
